# Measured values reported in ChEMBL document CHEMBL4229382, “Phenylthiazoles with tert-Butyl side chain: Metabolically stable with anti-biofilm activity” (Eur J Med Chem, 2018).
# Active and inactive are the calls of the source. The rule behind the calls is not given here.
# Legend:
# Staphylococcus aureus [1] = assay: Antibacterial activity against methicillin-resistant Staphylococcus aureus NRS123 USA400 assessed as change in MIC after 14 serial passages by broth microdilution assay
# Staphylococcus aureus [2] = assay: Inhibition of biofilm formation in methicillin-resistant Staphylococcus aureus NRS384 USA300 after 24 hrs by crystal violet staining-based spectrophotometric analysis
# [3] = Safety index, ratio of cytotoxicity against human Caco2 cells at 32 ug/ml after 2 hrs by MTS assay to antibacterial activity against methicillin-resistant Staphylococcus aureus; type: toxicity, cell-based; conditions: Caco-2 cells
# Streptococcus pneumoniae [4] = assay: Bactericidal activity against methicillin-resistant Streptococcus pneumoniae ATCC 700677 incubated fo 18 hrs followed by re-plating on tryptic soy agar plates at 37 degC for 18 hrs by broth microdilution assay; type: functional; conditions: ATCC 700677, 18 h
# Staphylococcus aureus [5] = assay: Bactericidal activity against methicillin-resistant Staphylococcus aureus NRS385 incubated fo 18 hrs followed by re-plating on tryptic soy agar plates at 37 degC for 18 hrs by broth microdilution assay; type: functional; conditions: NRS385, 18 h
# Staphylococcus aureus [6] = assay: Bactericidal activity against methicillin-resistant Staphylococcus aureus NRS386 incubated fo 18 hrs followed by re-plating on tryptic soy agar plates at 37 degC for 18 hrs by broth microdilution assay; type: functional; conditions: NRS386, 18 h
# Staphylococcus aureus [7] = assay: Antibacterial activity against methicillin-resistant Staphylococcus aureus 2658 RCMB after 18 hrs by broth microdilution assay; type: functional
# Method in brief: (§1)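 Broth microdilution: inoculum from 0.5 McFarland suspension diluted to about 5 × 10^5 CFU/mL. Media were cation-adjusted Mueller-Hinton broth for staphylococci, brain heart infusion for E. faecium, and tryptone soya broth for E. faecalis, S. pneumoniae and L. monocytogenes.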
# Staphylococcus aureus [8] = assay: Bactericidal activity against methicillin-sensitive Staphylococcus aureus ATCC 6538 incubated fo 18 hrs followed by re-plating on tryptic soy agar plates at 37 degC for 18 hrs by broth microdilution assay; type: functional; conditions: ATCC 6538, 18 h
# Caco-2 = assay: Cytotoxicity against human Caco2 cells at 32 ug/ml after 2 hrs by MTS assay; type: cell-based; conditions: caco-2, 2 h
# Method in brief: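 Caco-2 cells grown in DMEM with 20% FBS, non-essential amino acids and penicillin-streptomycin, 37 °C, 5% CO2; exposed in triplicate to compounds (16, 32, 64 µg/mL) for 2 h; MTS added, 4 h further incubation, OD490 read; viability as percent of DMSO-treated controls; two independent experiments.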
# Staphylococcus aureus [9] = assay: Antibacterial activity against methicillin-resistant Staphylococcus aureus NRS386 after 18 hrs by broth microdilution assay; type: functional; conditions: NRS386, 18 h
# Method in brief: as §1
# Enterococcus faecalis [10] = assay: Antibacterial activity against vancomycin-resistant Enterococcus faecalis ATCC 51299 after 18 hrs by broth microdilution assay; type: functional; conditions: ATCC 51299, 18 h
# Method in brief: as §1
# Staphylococcus aureus [11] = assay: Bactericidal activity against vancomycin-resistant Staphylococcus aureus VRS12 incubated fo 18 hrs followed by re-plating on tryptic soy agar plates at 37 degC for 18 hrs by broth microdilution assay; type: functional; conditions: VRS12, 18 h
# Streptococcus pneumoniae [12] = assay: Bactericidal activity against cephalosporin-resistant Streptococcus pneumoniae ATCC 51916 incubated fo 18 hrs followed by re-plating on tryptic soy agar plates at 37 degC for 18 hrs by broth microdilution assay; type: functional; conditions: ATCC 51916, 18 h
# Streptococcus pneumoniae [13] = assay: Antibacterial activity against cephalosporin-resistant Streptococcus pneumoniae ATCC 51916 after 18 hrs by broth microdilution assay; type: functional; conditions: ATCC 51916, 18 h
# Method in brief: as §1
# Staphylococcus aureus [14] = assay: Antibacterial activity against methicillin-resistant Staphylococcus aureus NRS385 after 18 hrs by broth microdilution assay; type: functional; conditions: NRS385, 18 h
# Method in brief: as §1
# Staphylococcus aureus [15] = assay: Bactericidal activity against methicillin-resistant Staphylococcus aureus NRS123 USA400 incubated fo 18 hrs followed by re-plating on tryptic soy agar plates at 37 degC for 18 hrs by broth microdilution assay; type: functional; conditions: NRS123 USA400, 18 h
# Staphylococcus aureus [16] = assay: Bactericidal activity against methicillin-resistant Staphylococcus aureus NRS384 USA300 incubated fo 18 hrs followed by re-plating on tryptic soy agar plates at 37 degC for 18 hrs by broth microdilution assay; type: functional; conditions: NRS384 USA300, 18 h
# Staphylococcus aureus [17] = assay: Bactericidal activity against vancomycin-resistant Staphylococcus aureus VRS10 incubated fo 18 hrs followed by re-plating on tryptic soy agar plates at 37 degC for 18 hrs by broth microdilution assay; type: functional; conditions: VRS10, 18 h
# Staphylococcus aureus [18] = assay: Antibacterial activity against methicillin-resistant Staphylococcus aureus NRS119 after 18 hrs by broth microdilution assay; type: functional; conditions: NRS119, 18 h
# Method in brief: as §1
# Enterococcus faecium [19] = assay: Bactericidal activity against vancomycin-resistant Enterococcus faecium ATCC 700221 incubated fo 18 hrs followed by re-plating on tryptic soy agar plates at 37 degC for 18 hrs by broth microdilution assay; conditions: ATCC 700221, 18 h
# Staphylococcus aureus [20] = assay: Antibacterial activity against methicillin-resistant Staphylococcus aureus NRS123 USA400 assessed as reduction in bacterial burden measured over 24 hrs by time kill assay; type: functional
# Method in brief: (§2)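 Samples taken at 0, 2, 4, 6, 8, 12 and 24 h were serially diluted in PBS, plated on TSA and incubated ≥18 h for viable CFU/mL. DMSO was the negative control; two independent experiments.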
# Staphylococcus aureus [21] = assay: Antibacterial activity against methicillin-resistant Staphylococcus aureus NRS384 USA300 after 18 hrs by broth microdilution assay; type: functional; conditions: NRS384 USA300, 18 h
# Method in brief: as §1
# Listeria monocytogenes [22] = assay: Antibacterial activity against Listeria monocytogenes ATCC 19111 after 18 hrs by broth microdilution assay; type: functional; conditions: ATCC 19111, 18 h
# [23] = system: Staphylococcus epidermidis; assay: Antibacterial activity against methicillin-resistant Staphylococcus epidermidis NRS101 after 18 hrs by broth microdilution assay; type: functional; conditions: NRS101, 18 h
# Method in brief: as §1
# Staphylococcus aureus [24] = assay: Inhibition of biofilm formation in methicillin-resistant Staphylococcus aureus NRS384 USA300 at 1 time MIC after 24 hrs by crystal violet staining-based spectrophotometric analysis relative to control; parameters: scale not given: the % may be the effect or the level left
# [25] = system: Staphylococcus epidermidis; assay: Bactericidal activity against methicillin-resistant Staphylococcus epidermidis NRS101 incubated fo 18 hrs followed by re-plating on tryptic soy agar plates at 37 degC for 18 hrs by broth microdilution assay; type: functional; conditions: NRS101, 18 h
# Staphylococcus aureus [26] = assay: Inhibition of biofilm formation in methicillin-resistant Staphylococcus aureus NRS384 USA300 at 2 times MIC after 24 hrs by crystal violet staining-based spectrophotometric analysis relative to control; parameters: scale not given: the % may be the effect or the level left
# Staphylococcus aureus [27] = assay: Antibacterial activity against methicillin-sensitive Staphylococcus aureus NRS107 after 18 hrs by broth microdilution assay; type: functional; conditions: NRS107, 18 h
# Method in brief: as §1
# Staphylococcus aureus [28] = assay: Bactericidal activity against methicillin-resistant Staphylococcus aureus NRS119 incubated fo 18 hrs followed by re-plating on tryptic soy agar plates at 37 degC for 18 hrs by broth microdilution assay; type: functional; conditions: NRS119, 18 h
# Staphylococcus aureus [29] = assay: Bactericidal activity against methicillin-sensitive Staphylococcus aureus NRS107 incubated fo 18 hrs followed by re-plating on tryptic soy agar plates at 37 degC for 18 hrs by broth microdilution assay; type: functional; conditions: NRS107, 18 h
# Streptococcus pneumoniae [30] = assay: Antibacterial activity against methicillin-resistant Streptococcus pneumoniae ATCC 700677 after 18 hrs by broth microdilution assay; type: functional; conditions: ATCC 700677, 18 h
# Method in brief: as §1
# Staphylococcus aureus [31] = assay: Antibacterial activity against methicillin-sensitive Staphylococcus aureus ATCC 6538 after 18 hrs by broth microdilution assay; type: functional; conditions: ATCC 6538, 18 h
# Method in brief: as §1
# Listeria monocytogenes [32] = assay: Selectivity ratio of MBC to MIC for Listeria monocytogenes ATCC 19111; type: functional
# Staphylococcus aureus [33] = assay: Antibacterial activity against methicillin-resistant Staphylococcus aureus NRS123 USA400 after 18 hrs by broth microdilution assay; type: functional; conditions: NRS123 USA400, 18 h
# Method in brief: as §1
# Staphylococcus aureus [34] = assay: Antibacterial activity against vancomycin-resistant Staphylococcus aureus VRS12 after 18 hrs by broth microdilution assay; type: functional; conditions: VRS12, 18 h
# Method in brief: as §1
# Listeria monocytogenes [35] = assay: Bactericidal activity against Listeria monocytogenes ATCC 19111 incubated fo 18 hrs followed by re-plating on tryptic soy agar plates at 37 degC for 18 hrs by broth microdilution assay; type: functional; conditions: ATCC 19111, 18 h
# Enterococcus faecium [36] = assay: Antibacterial activity against vancomycin-resistant Enterococcus faecium ATCC 700221 after 18 hrs by broth microdilution assay; type: functional; conditions: ATCC 700221, 18 h
# Method in brief: as §1
# Staphylococcus aureus [37] = assay: Antibacterial activity against vancomycin-resistant Staphylococcus aureus VRS10 after 18 hrs by broth microdilution assay; type: functional; conditions: VRS10, 18 h
# Method in brief: as §1
# [38] = Terminal phase volume of distribution at steady state in Sprague-Dawley rat at 5 uM, iv administered as bolus dose by LC-MS/MS analysis; type: ADME, organism-based; conditions: in vivo, read-out: Vbeta
# Method in brief: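 Male naïve Sprague–Dawley rats (n = 3) given tail-vein IV bolus of a 5 µM solution; blood taken into EDTA-K2 over 12 h; plasma protein-precipitated with acetonitrile and measured by LC/MS/MS; parameters from two-compartmental analysis.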
# Enterococcus faecalis [39] = assay: Bactericidal activity against vancomycin-resistant Enterococcus faecalis ATCC 51299 incubated fo 18 hrs followed by re-plating on tryptic soy agar plates at 37 degC for 18 hrs by broth microdilution assay; type: functional; conditions: ATCC 51299, 18 h
# Staphylococcus aureus [40] = assay: Antibacterial activity against methicillin-resistant Staphylococcus aureus NRS123 USA400 assessed as reduction in bacterial growth after 2 to 4 hrs by time kill assay; type: functional, organism-based
# Method in brief: as §2
Compound,Ratio (Staphylococcus aureus [1]),inhibition (Staphylococcus aureus [2]),"selectivity ratio at 2 h, 32 ug/ml [3]",MBC (Streptococcus pneumoniae [4]) [mg/L],MBC (Staphylococcus aureus [5]) [mg/L],MBC (Staphylococcus aureus [6]) [mg/L],MIC (Staphylococcus aureus [7]) [mg/L],MBC (Staphylococcus aureus [8]) [mg/L],Activity (Caco-2),MIC (Staphylococcus aureus [9]) [mg/L],MIC (Enterococcus faecalis [10]) [mg/L],MBC (Staphylococcus aureus [11]) [mg/L],MBC (Streptococcus pneumoniae [12]) [mg/L],MIC (Staphylococcus aureus [14]) [mg/L],MBC (Staphylococcus aureus [15]) [mg/L],MBC (Enterococcus faecium [19]) [mg/L],Activity (Staphylococcus aureus [24]) [%],Activity (Staphylococcus aureus [26]) [%],MIC (Staphylococcus aureus [27]) [mg/L],MIC (Staphylococcus aureus [31]) [mg/L],also measured
CO[C@H]1/C=C/O[C@@]2(C)Oc3c(C)c(O)c4c(O)c(c(/C=N/N5CCN(C)CC5)c(O)c4c3C2=O)NC(=O)/C(C)=C\C=C\[C@H](C)[C@H](O)[C@@H](C)[C@@H](O)[C@@H](C)[C@H](OC(C)=O)[C@@H]1C [RIFAMPIN],>500000,–,–,–,–,–,–,–,–,–,–,–,–,–,–,–,–,–,–,–,–
Cc1nc(-c2ccc(C(C)(C)C)cc2)sc1-c1ccnc(NC(=N)c2cccnc2)n1,–,Dose-dependent effect,8 to 30,8,4,4,0.78,4,Non-Toxic,4,8,4,8,4,4,16,45.8,65.2,4,4,MIC (Streptococcus pneumoniae [13]): 4 mg/L; MBC (Staphylococcus aureus [16]): 4 mg/L; MBC (Staphylococcus aureus [17]): 4 mg/L; MIC (Staphylococcus aureus [18]): 4 mg/L; Activity (Staphylococcus aureus [20]): 2.3 log10CFU/ml; MIC (Staphylococcus aureus [21]): 4 mg/L; MIC (Listeria monocytogenes [22]): 4 mg/L; MIC [23]: 64 mg/L; MBC [25]: > 64 mg/L; MBC (Staphylococcus aureus [28]): 4 mg/L; MBC (Staphylococcus aureus [29]): 4 mg/L; MIC (Streptococcus pneumoniae [30]): 4 mg/L; Ratio (Listeria monocytogenes [32]): >3; MIC (Staphylococcus aureus [33]): 4 mg/L; MIC (Staphylococcus aureus [34]): 4 mg/L; MBC (Listeria monocytogenes [35]): 64 mg/L; MIC (Enterococcus faecium [36]): 8 mg/L; MIC (Staphylococcus aureus [37]): 4 mg/L
Cc1nc(-c2ccc(C(C)(C)C)cc2)sc1-c1ccnc(NCCN)n1,1,Dose-dependent effect,8 to 30,16,–,–,1.17,–,Non-Toxic,–,16,–,16,–,–,8,28,64,4,4,Vd at 5 µM [38]: 16.4 L; MBC (Enterococcus faecalis [39]): 16 mg/L; Activity (Staphylococcus aureus [40]): Active; MIC (Streptococcus pneumoniae [30]): 2 mg/L
Cc1nc(-c2ccc(C(C)(C)C)cc2)sc1-c1ccnc(NC(=N)N(C)C)n1,–,Dose-dependent effect,–,–,8,8,1.17,8,Toxic,8,8,8,–,8,8,16,35.5,48.2,8,8,MBC (Staphylococcus aureus [16]): 8 mg/L; MBC (Staphylococcus aureus [17]): 8 mg/L; MIC (Staphylococcus aureus [18]): 8 mg/L; MIC (Staphylococcus aureus [21]): 8 mg/L; MIC (Listeria monocytogenes [22]): 8 mg/L; MIC [23]: 8 mg/L; MBC [25]: 8 mg/L; Activity (Staphylococcus aureus [40]): Active; MBC (Staphylococcus aureus [28]): 8 mg/L; MBC (Staphylococcus aureus [29]): 8 mg/L; MIC (Staphylococcus aureus [33]): 8 mg/L; MIC (Staphylococcus aureus [34]): 8 mg/L; MBC (Listeria monocytogenes [35]): 8 mg/L; MIC (Enterococcus faecium [36]): 8 mg/L; MIC (Staphylococcus aureus [37]): 8 mg/L
